In ChEMBL document CHEMBL1795263, “Identification of 5-arylidene-4-thiazolidinone derivatives endowed with dual activity as aldose reductase inhibitors and antioxidant agents for the treatment of diabetic complications” (Eur J Med Chem, 2011):
Activity calls are given as the source filed them. No cut-off for these calls is given here.

Columns and labels:
[1] = target: Aldo-keto reductase family 1 member B1 (Bos taurus) (UniProt P16116); assay: Inhibition of bovine lens ALR2 at 25 uM; details: Lens of camera-type eye
[2] = target: Aldo-keto reductase family 1 member B1 (Bos taurus, UniProt P16116); assay: Inhibition of bovine lens ALR2; set-up: species or system Lens of camera-type eye
Method in brief: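 ALR2 was purified from bovine lens by DE-52 ion exchange and Matrex Orange A affinity chromatography (0.8 U/mg). Assay at 37 °C with 4.67 mM D,L-glyceraldehyde and 0.11 mM NADPH in 0.25 M sodium phosphate pH 6.8, 0.38 M ammonium sulfate and 0.5 mM EDTA, with 1% (v/v) DMSO. IC50 was fitted by nonlinear one-site competition on log dose-inhibition curves from ≥7 concentrations; 95% confidence limits given.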

Brain = assay: Antioxidant activity against FeCl3/ascorbic acid-induced lipid peroxidation in rat brain homogenate at 100 uM by TBARS assay; format: functional, tissue-based
Method in brief: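 Fresh rat brain homogenised 10% (w/v) in phosphate buffer pH 7.4. Homogenate was incubated with 20 µM FeCl3 and 100 µM ascorbic acid (final) plus compound (100 uM) or α-tocopherol for 30 min at 37 °C. Thiobarbituric acid/HCl was added, then boiling, n-butanol extraction and A532 read. Values are nmol MDA/10 mg wet tissue from a tetramethoxypropane standard curve; mean ± S.E.M., ≥2 determinations in triplicate.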

SMILES | inhibition [1] | IC50 [2] [µM] | Activity (Brain)
COc1ccc(/C=C/C=C2/SC(=O)NC2=O)cc1 | 51% | – | –
O=C(O)CN1C(=O)/C(=C\c2ccc3ccccc3c2)S/C1=N\c1ccccc1 | – | 2.7 | –
O=C1NC(=O)/C(=C/C=C/c2ccc(C(F)(F)F)cc2)S1 | 65% | – | –
Cc1ccc(/C=C/C=C2\SC(=O)N(CC(=O)O)C2=O)cc1 | – | 1.05 | Active
COc1ccc(/C=C/c2ccc(/C=C3\SC(=O)N(CC(=O)O)C3=O)cc2)cc1 | – | 0.25 | Active
O=C(O)CN1C(=O)S/C(=C\c2ccc(/C=C/c3ccccc3)cc2)C1=O | – | 0.27 | Active
O=C(O)CN1C(=O)S/C(=C\C=C\c2ccccc2)C1=O | – | 1.32 | Active
Cc1ccc(/C=C/c2ccc(/C=C3\SC(=O)N(CC(=O)O)C3=O)cc2)cc1 | – | 0.35 | Active
O=C(O)CN1C(=O)S/C(=C\c2ccc(/C=C/c3ccc(C(F)(F)F)cc3)cc2)C1=O | – | 1.25 | Active
O=C(O)CN1C(=O)S/C(=C\C=C\c2ccc(C(F)(F)F)cc2)C1=O | – | 0.3 | Active
Cc1ccc(/C=C/C=C2/SC(=O)NC2=O)cc1 | 46% | – | –
O=C(O)CN1C(=O)/C(=C\c2ccc(Oc3ccccc3)cc2)S/C1=N\c1ccccc1 | – | 4.4 | –
O=C(O)CN1C(=O)/C(=C\c2ccc(OCc3ccccc3)cc2)S/C1=N\c1ccccc1 | – | 4.9 | –
COc1ccc(/C=C/C=C2\SC(=O)N(CC(=O)O)C2=O)cc1 | – | 0.85 | Active
O=C1NC(=O)/C(=C\C=C\c2ccccc2)S1 | 31% | – | –
O=C1NC(=O)/C(=C/c2ccc(/C=C/c3ccccc3)cc2)S1 | inactive | – | –
COc1ccc(/C=C/c2ccc(/C=C3\SC(=O)NC3=O)cc2)cc1 | inactive | – | –
O=C(O)CN1C(=O)S/C(=C\c2ccc(Oc3ccccc3)cc2)C1=O | – | 0.07 | –
Cc1ccc(/C=C/c2ccc(/C=C3\SC(=O)NC3=O)cc2)cc1 | 39% | – | –
O=C1NC(=O)/C(=C/c2ccc(/C=C/c3ccc(C(F)(F)F)cc3)cc2)S1 | 29% | – | –
